Source: ChEMBL document CHEMBL3997841, “Continued optimization of the M5 NAM ML375: Discovery of VU6008667, an M5 NAM with high CNS penetration and a desired short half-life in rat for addiction studies” (Bioorg Med Chem Lett, 2017)
pIC50: −log10 of the molar value. ≈ marks a conversion by molar mass, not a printed value.

How the values were obtained:
[1] = Clearance in rat plasma by LC/MS/MS analysis; format: ADME
[2] = Aqueous solubility of the compound; format: physicochemical; details: buffer
[3] = molecular target: T1, Muscarinic acetylcholine receptor M5 (Homo sapiens) (UniProt P08912); experiment: Negative allosteric modulation of human M5 receptor expressed in CHO cells assessed as inhibition of acetyl choline-induced calcium mobilization at 10 uM preincubated for 150 secs followed by acetyl choline addition by Fluo-4-AM dye based fluorescence assay relative to acetyl choline; values are per cent of control
T1 sequence (whole entry): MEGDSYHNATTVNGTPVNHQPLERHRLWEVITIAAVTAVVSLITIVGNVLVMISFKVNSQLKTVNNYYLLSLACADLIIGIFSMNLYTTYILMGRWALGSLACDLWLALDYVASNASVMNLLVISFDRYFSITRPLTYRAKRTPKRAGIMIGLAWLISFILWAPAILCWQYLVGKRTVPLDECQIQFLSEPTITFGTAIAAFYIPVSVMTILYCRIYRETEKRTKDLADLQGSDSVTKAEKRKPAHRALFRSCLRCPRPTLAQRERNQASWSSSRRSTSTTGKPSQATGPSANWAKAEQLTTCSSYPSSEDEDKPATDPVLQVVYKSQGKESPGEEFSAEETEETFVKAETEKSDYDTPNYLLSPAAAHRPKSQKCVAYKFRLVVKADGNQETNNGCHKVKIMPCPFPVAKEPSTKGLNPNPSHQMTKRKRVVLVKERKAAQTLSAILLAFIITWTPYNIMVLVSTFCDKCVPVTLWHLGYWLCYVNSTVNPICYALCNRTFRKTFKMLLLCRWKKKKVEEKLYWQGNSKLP

[4] = (§1) Fraction unbound in rat plasma at 5 uM after 4 hrs by LC-MS/MS based equilibrium dialysis method; format: ADME, cell-free
[5] = (§2) Fraction unbound in human plasma at 5 uM after 4 hrs by LC-MS/MS based equilibrium dialysis method; format: ADME, cell-free
[6] = Elimination half life in rat by LC-MS/MS analysis; format: ADME; details: in vivo, read-out: beta t1/2
[7] = molecular target: T2, Muscarinic acetylcholine receptor M5 (Homo sapiens, UniProt P08912); experiment: Negative allosteric modulation of human M5 receptor expressed in CHO cells assessed as inhibition of acetyl choline-induced calcium mobilization preincubated for 150 secs followed by acetyl choline addition by Fluo-4-AM dye based fluorescence assay; format: functional, cell-based; details: for pIC50: read-out: IC50; for IC50: read-out: pIC50 (converted)
T2 sequence (P08912 whole entry): T1 sequence (whole entry)
Summary of the method: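 Intracellular calcium mobilization in CHO cells stably transfected with human M5 receptor, run in the presence of an ACh EC80 concentration; values are means of at least three independent determinations, each performed in triplicate.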

[8] = Selectivity ratio of IC50 for rat M5 receptor expressed in CHO cells to IC50 for human M5 receptor expressed in CHO cells; format: cell-based
[9] = Volume of distribution at steady state in rat at 1 mg/kg, iv or 3 mg/kg, po by LC-MS/MS analysis; format: ADME, organism-based; details: in vivo, read-out: Vdss
[10] = molecular target: T3, Muscarinic acetylcholine receptor M5 (Rattus norvegicus) (UniProt P08911); experiment: Negative allosteric modulation of rat M5 receptor expressed in CHO cells assessed as inhibition of acetyl choline-induced calcium mobilization at 10 uM preincubated for 150 secs followed by acetyl choline addition by Fluo-4-AM dye based fluorescence assay relative to acetyl choline; values are per cent of control
T3 sequence (whole entry): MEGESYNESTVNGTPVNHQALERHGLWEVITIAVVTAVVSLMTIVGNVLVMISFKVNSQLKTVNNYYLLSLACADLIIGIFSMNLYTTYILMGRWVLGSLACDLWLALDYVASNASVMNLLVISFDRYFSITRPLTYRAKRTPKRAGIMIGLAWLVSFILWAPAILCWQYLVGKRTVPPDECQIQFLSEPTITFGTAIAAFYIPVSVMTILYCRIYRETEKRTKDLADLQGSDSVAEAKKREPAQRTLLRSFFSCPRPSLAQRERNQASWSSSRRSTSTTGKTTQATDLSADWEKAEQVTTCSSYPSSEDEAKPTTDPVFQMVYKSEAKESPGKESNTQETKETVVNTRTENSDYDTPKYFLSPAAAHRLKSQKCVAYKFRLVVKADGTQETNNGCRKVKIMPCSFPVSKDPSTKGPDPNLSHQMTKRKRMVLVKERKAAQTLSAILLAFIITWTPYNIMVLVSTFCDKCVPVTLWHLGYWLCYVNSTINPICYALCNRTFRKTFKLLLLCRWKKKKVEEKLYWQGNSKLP

Plasma [11] = experiment: as §1; format: ADME, cell-free; details: 4 h, 5 µM
Brain = experiment: Fraction unbound in rat brain at 1 uM after 4 hrs by LC-MS/MS based equilibrium dialysis method; format: ADME, tissue-based
Plasma [12] = experiment: as §2; format: ADME, cell-free; details: 4 h, 5 µM
[13] = molecular target: T4, Muscarinic acetylcholine receptor M5 (Rattus norvegicus, UniProt P08911); experiment: Negative allosteric modulation of rat M5 receptor expressed in CHO cells assessed as inhibition of acetyl choline-induced calcium mobilization preincubated for 150 secs followed by acetyl choline addition by Fluo-4-AM dye based fluorescence assay; format: functional, cell-based
T4 sequence (P08911 whole entry): T3 sequence (whole entry)
Summary of the method: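 Calcium mobilization assay in CHO cells stably transfected with rat M5 receptor; data are means of at least three independent determinations done in triplicate.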

[14] = Clearance in rat at 1 mg/kg, iv or 3 mg/kg, po by LC-MS/MS analysis; format: ADME, organism-based; details: in vivo
Rattus norvegicus = experiment: Oral bioavailability in rat at 3 mg/kg by LC-MS/MS analysis; format: ADME, organism-based; details: in vivo

| clearance [1] | solubility [2] | residual activity [3] | fraction unbound at 4 h, 5 µM [4] | fraction unbound at 4 h, 5 µM [5] | half-life [6] | pIC50 [7] | IC50 [7] | Vd [9] | residual activity [10] | Fu (Plasma [11]) | Fu (Brain) | Fu (Plasma [12]) | pIC50 [13] | clearance [14] | F (Rattus norvegicus) | Structure (SMILES) | Ratio IC50 [8] |
| --- | --- | --- | --- | --- | --- | --- | --- | --- | --- | --- | --- | --- | --- | --- | --- | --- | --- |
| > 70 mL/min/kg | 10000 µg/mL (≈ 21.1 mM) | 2.6% | < 0.01 | < 0.01 | < 30 min |  |  |  |  |  |  |  |  |  |  | CN(c1ccc([C@@]23c4ccccc4C(=O)N2CCN3C(=O)c2ccc(F)c(F)c2)cc1)C1CCC1 |  |
| > 70 mL/min/kg | 10000 µg/mL (≈ 19.6 mM) | 3.1% | < 0.01 | < 0.01 | < 30 min | 5.84 |  |  |  |  |  |  |  |  |  | O=C(c1ccc(F)c(F)c1)N1CCN2C(=O)c3ccccc3[C@@]12c1ccc(N2CCCC(F)(F)C2)cc1 | 2 |
| > 70 mL/min/kg |  | 2.6% | < 0.01 | < 0.01 | < 30 min | 5.24 |  |  |  |  |  |  |  |  |  | O=C(c1ccc(F)c(F)c1)N1CCN2C(=O)c3ccccc3[C@@]12c1ccc(N2CCCCC2C(F)(F)F)cc1 (some centres not stated) |  |
| > 70 mL/min/kg |  | 6.9% | < 0.01 | < 0.01 | < 30 min | 5.20 |  |  |  |  |  |  |  |  |  | O=C(c1ccc(F)c(F)c1)N1CCN2C(=O)c3ccccc3[C@@]12c1ccc(N2CCCC(F)C2)cc1 (some centres not stated) |  |
| > 70 mL/min/kg |  | 26.3% | < 0.01 | < 0.01 | < 30 min |  |  |  |  |  |  |  |  |  |  | N#CC1CCCN(c2ccc([C@@]34c5ccccc5C(=O)N3CCN4C(=O)c3ccc(F)c(F)c3)cc2)C1 (some centres not stated) |  |
| > 70 mL/min/kg |  | 3.6% | < 0.01 | < 0.01 | < 30 min |  |  |  |  |  |  |  |  |  |  | CC1CCCN(c2ccc([C@@]34c5ccccc5C(=O)N3CCN4C(=O)c3ccc(F)c(F)c3)cc2)C1 (some centres not stated) |  |
| > 70 mL/min/kg |  | 6% | < 0.01 | < 0.01 | < 30 min | 5.46 |  |  |  |  |  |  |  |  |  | O=C(c1ccc(F)c(F)c1)N1CCN2C(=O)c3ccccc3[C@@]12c1ccc(N2CCC[C@H]2c2cccnc2)cc1 |  |
| > 70 mL/min/kg |  | 25.5% | < 0.01 | < 0.01 | < 30 min | 5.16 | 6.76 µM |  |  |  |  |  |  |  |  | O=C(c1ccc(F)c(F)c1)N1CCN2C(=O)c3ccccc3[C@@]12c1ccc(NC2CCC2)cc1 |  |
| > 70 mL/min/kg |  | 3.3% | < 0.01 | < 0.01 | < 30 min | 5.51 | 3.02 µM |  |  |  |  |  |  |  |  | O=C(c1ccc(F)c(F)c1)N1CCN2C(=O)c3ccccc3[C@@]12c1ccc(N2CC[C@@H](F)C2)cc1 |  |
|  |  |  |  |  |  |  |  | 7.4 L/kg | 2.6% | 0.014 | 0.003 | 0.006 | 5.80 | 82 mL/min/kg | 17% | Cc1cc([C@@]23c4ccccc4C(=O)N2CCN3C(=O)c2ccc(F)c(F)c2)ccc1Cl |  |
| > 70 mL/min/kg |  | 3.2% | < 0.01 | < 0.01 | < 30 min | 5.47 |  |  |  |  |  |  |  |  |  | O=C(c1ccc(F)c(F)c1)N1CCN2C(=O)c3ccccc3[C@@]12c1ccc(N2CCC(C(F)(F)F)CC2)cc1 |  |
| > 70 mL/min/kg |  | 7.5% | < 0.01 | < 0.01 | < 30 min |  |  |  |  |  |  |  |  |  |  | CCOC(=O)N1CCN(c2ccc([C@@]34c5ccccc5C(=O)N3CCN4C(=O)c3ccc(F)c(F)c3)cc2)CC1 |  |
| > 70 mL/min/kg |  | 13.6% | < 0.01 | < 0.01 | < 30 min | 5.37 |  |  |  |  |  |  |  |  |  | O=C(c1ccc(F)c(F)c1)N1CCN2C(=O)c3ccccc3[C@@]12c1ccc(N2CCC(F)CC2)cc1 |  |
| > 70 mL/min/kg |  | 26.2% | < 0.01 | < 0.01 | < 30 min | < 5.00 |  |  |  |  |  |  |  |  |  | O=C(c1ccc(F)c(F)c1)N1CCN2C(=O)c3ccccc3[C@@]12c1ccc(N2CC3(C2)CC(F)(F)C3)cc1 |  |
|  | < 10 µg/mL | 2.3% |  |  |  |  |  |  |  |  |  |  |  |  |  | O=C(c1ccc(F)c(F)c1)N1CCN2C(=O)c3ccccc3[C@@]12c1ccc(Cl)cc1 |  |
| > 70 mL/min/kg |  | 10.5% | < 0.01 | < 0.01 | < 30 min | 5.22 |  |  |  |  |  |  |  |  |  | O=C(c1ccc(F)c(F)c1)N1CCN2C(=O)c3ccccc3[C@@]12c1ccc(N2CCCCC2)cc1 |  |
| > 70 mL/min/kg |  | 20.1% | < 0.01 | < 0.01 | < 30 min | 5.09 | 7.76 µM |  |  |  |  |  |  |  |  | O=C(c1ccc(F)c(F)c1)N1CCN2C(=O)c3ccccc3[C@@]12c1ccc(N2CCc3ccccc3C2)cc1 |  |
| > 70 mL/min/kg |  | 27% | < 0.01 | < 0.01 | < 30 min | 5.34 | 4.47 µM |  |  |  |  |  |  |  |  | CC1Cc2ccccc2N1c1ccc([C@@]23c4ccccc4C(=O)N2CCN3C(=O)c2ccc(F)c(F)c2)cc1 (some centres not stated) |  |
| > 70 mL/min/kg | 10000 µg/mL (≈ 19.6 mM) | 3.1% | < 0.01 | < 0.01 | < 30 min | 5.74 |  |  |  |  |  |  |  |  |  | O=C(c1ccc(F)c(F)c1)N1CCN2C(=O)c3ccccc3[C@@]12c1ccc(N2CCC(F)(F)CC2)cc1 | 2 |
